Screens (PubChem)
Most compounds without a hit are left out; they make up all but 1.2% or so of the library.
TPT1 inh = blocks Candida albicans tRNA 2'-phosphotransferase; recombinant caTPT1, FP RNA substrate dephosphorylation; inhibition, % at 5 µM; AID 1962; 300,000 compounds, 0.81% hits;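 active means inhibition above the mean of all tested compounds plus 3 SD, set per screening campaign, cut at about 24% in these data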
proCasp7 act = counter-screen for procaspase-3 activators: activators of human procaspase-7; activation, % at 8.5 µM; P55210; 330,000 compounds, 0.093% hits; recombinant procaspase-7, Ac-DEVD-pNA absorbance 405 nm; D23A/D198A/D206A triple mutant, cannot self-cleave; scale: DMSO 0, 5 µM enzyme 100; AID 463210;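 active means percent activation above the screen-wide mean plus 3 SD, cut at about 25% in these data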
Target sequence (P55210 whole entry D23A/D198A/D206A): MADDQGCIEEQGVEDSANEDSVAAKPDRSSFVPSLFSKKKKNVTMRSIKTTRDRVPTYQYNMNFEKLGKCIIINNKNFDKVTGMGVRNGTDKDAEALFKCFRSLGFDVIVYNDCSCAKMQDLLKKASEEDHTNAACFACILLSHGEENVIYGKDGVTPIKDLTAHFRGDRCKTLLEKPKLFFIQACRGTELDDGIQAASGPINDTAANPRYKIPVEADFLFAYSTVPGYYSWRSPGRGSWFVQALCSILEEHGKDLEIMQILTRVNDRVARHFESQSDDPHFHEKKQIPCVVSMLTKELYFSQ
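System: Procaspase-7 triple mutant (PC-7 D3A); measure: % activation from two-timepoint absorbance difference, scaled to controls; times: 1 h compound preincubation, 2 h substrate cleavage, 25 °C; also added: Ac-DEVD-pNA substrate, 400 µM as added; measured by: Epi-absorbance of released pNA at 405 nm, two timepoints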
IDE cell inh = inhibits human insulin-degrading enzyme in HEK cells | P14735 | FAbetaB cleavage, fluorescence polarization | 320,000 compounds, 0.41% hits | inhibition, % at 5.59 µM;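 active means percent inhibition above the average of all tested compounds plus 3 SD, set per screening campaign, cut at about 16% in these data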;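 further: IDE supplied by intact live HEK cells; FP after avidin binding of uncleaved biotin substrate so inhibition keeps polarization high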
IDE cell activ = activators of human insulin-degrading enzyme in cells | P14735 | HEK cells, FAbeta-B cleavage, fluorescence polarization; 0% vehicle, 100% cell-free pure enzyme wells | activation, % at 5.96 µM | 340,000 compounds, 0.073% hits | AID 493087;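 active means activation above the mean of all tested compounds plus 3 SD, set per screening campaign, cut at about 17% in these data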
procasp3 activ = procaspase-3 (human) activation; recombinant procaspase-3 D3A, Ac-DEVD-pNA absorbance 405 nm; 330,000 compounds, 0.11% hits; activation, % at 8.5 µM;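 active means activation above the mean of all tested compounds plus 3 SD, cut at about 21% in these data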
Target sequence (P42574 whole entry D9A/D28A/D175A): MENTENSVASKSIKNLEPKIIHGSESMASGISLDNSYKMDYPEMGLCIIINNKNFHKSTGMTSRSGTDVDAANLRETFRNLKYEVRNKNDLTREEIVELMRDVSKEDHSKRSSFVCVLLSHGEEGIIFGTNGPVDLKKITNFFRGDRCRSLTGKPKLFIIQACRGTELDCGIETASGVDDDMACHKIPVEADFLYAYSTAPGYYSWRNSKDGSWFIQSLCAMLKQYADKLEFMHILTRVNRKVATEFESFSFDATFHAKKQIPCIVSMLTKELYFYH
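Compound: 8.5 µM single point, 0.8% DMSO / Material: Autoprocessing-dead procaspase-3 D3A mutant enzyme / Timing: 1 h preincubation plus 2 h reaction at 25 °C / Medium: Zinc-free HEPES/NaCl buffer with 0.01% Triton X-100 at pH 7.4 / Technique: 405 nm absorbance of p-nitroaniline, reads at 0 and 120 min / Repeats: one well per compound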
IDE inh confirm = cellular human IDE inhibition, confirmation; 1,200 compounds, 51% hits; HEK cells, FAbetaB cleavage, fluorescence polarization; shares compounds with IDE cell inh; AID 435028; inhibition, % at 5.59 µM;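 active means mean inhibition across triplicate wells above the cutoff set by the earlier primary insulin-degrading enzyme screen, cut at about 16% in these data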
HEK293 tox = kills HEK cells in IDE inhibitor counter-screen | shares compounds with IDE cell inh | HEK293 cytotoxicity, ATP luminescence | inhibition, % at 5.59 µM | 1,200 compounds, 28% hits; in the data active means inhibition above about 22%
Each line names hits and unclear results; the compound was inactive in the other large screens (follow-up assays come after a bar, where shown).

COc1ccc(COC(=O)C2=C(C)NC(=O)NC2c2cc(Br)c(O)c(OC)c2)cc1 (stereo not drawn)	none
Cc1ccc(S(=O)(=O)N(C)C)cc1NC(=O)C(C)OC(=O)c1ccc2c(=O)n3c(nc2c1)CCC3 (stereo not drawn)	none (no result: TPT1 inh, proCasp7 act, IDE cell inh, procasp3 activ)
COc1cccc(CC2(CO)CCCN(Cc3ccc(CN4CCCCC4)s3)C2)c1 (stereo not drawn)	none
Nc1c(C(=O)O)sc2nc(-c3ccccc3)cc(-c3ccccc3)c12	none
C[C@H](CO)N1C[C@H](C)[C@@H](CN(C)Cc2ccc(Oc3ccccc3)cc2)Oc2c(NC(=O)c3ccncc3)cccc2C1=O	IDE cell inh 23.7 (no result: TPT1 inh) | IDE inh confirm inactive | HEK293 tox 24.3
CCCCn1nnc(NC(=O)c2cc3ccccc3o2)n1	none
O=c1[nH]c2ccccc2c(O)c1O	IDE cell inh 62 | IDE inh confirm 65 | HEK293 tox inactive
COc1cccc(-c2ccc3c(N)c(C(=O)NC4CC4)sc3n2)c1	none
CN(Cc1cccnc1)C(=O)Cc1ccc(NS(=O)(=O)c2cccc(C(F)(F)F)c2)cc1	none
COc1ccc(/C=C(\NC(=O)c2ccco2)C(=O)NC(Cc2ccccc2)C(=O)O)cc1 (stereo not drawn)	none
CCNc1nnc(CSc2nc3ccccc3s2)s1	IDE cell inh 17 | IDE inh confirm inactive | HEK293 tox inactive
O=C(C1=C[C@@H](C2CCCCC2)C[C@@H](OCc2ccc(CO)cc2)O1)N1CCN(Cc2ccccc2)CC1	IDE cell inh 19 | IDE inh confirm inactive | HEK293 tox inactive
Cn1ncc2c(Nc3ccc4ccccc4c3)ncnc21	IDE cell inh 32.1 | IDE inh confirm inactive | HEK293 tox inactive
COc1ccc2nc(NC(=O)CN(c3ccc(C)cc3)S(=O)(=O)c3c(C)nn(C)c3C)sc2c1	IDE cell inh 16 | IDE inh confirm inactive | HEK293 tox inactive
O=C(NC1CC1)c1cccc2c1C(=O)c1ccc(N3CCC(Cc4ccccc4)CC3)cc1S2(=O)=O	IDE cell inh 40 (no result: TPT1 inh) | IDE inh confirm 70 | HEK293 tox 45
Clc1cc2cccnc2c2ccccc12	IDE cell inh 19 | IDE inh confirm inactive | HEK293 tox inactive
Cc1ccn2cc(-c3ccc(NC(=O)c4ccco4)cc3)nc2c1	IDE cell inh 18 | IDE inh confirm inactive | HEK293 tox inactive
CN(C)c1ccc(/C=C/C(=O)c2ccc3c(c2)OCO3)cc1	IDE cell inh 73 (no result: TPT1 inh) | IDE inh confirm 119 | HEK293 tox inactive
COc1ccc(Cl)cc1C(=O)NCC(=O)OCc1ccccc1	IDE cell inh 20.1 | IDE inh confirm inactive | HEK293 tox inactive
COc1ccc(OCCC(=O)OCC(=O)NCc2ccccc2OC)cc1	none
Clc1ccc2[nH]c3c(NCCCN4CCOCC4)ncnc3c2c1	IDE cell inh 42 | IDE inh confirm 17 | HEK293 tox inactive
CCn1c(-c2cc(-c3ccccc3OC)nc3ccccc23)n[nH]c1=S	IDE cell inh 16 | IDE inh confirm inactive | HEK293 tox inactive
Cc1ccccc1C(=O)Nc1ccnc(-c2ccncc2)n1	none
COc1cccc(C2C(C(=O)c3cc4cccc(OC)c4o3)=C(O)C(=O)N2c2cc(C)on2)c1OC (stereo not drawn)	none
CC(=O)NC(c1ccco1)c1cc(Cl)c2ccc(Cl)nc2c1O (stereo not drawn)	none (no result: TPT1 inh)
CCOc1ccc(Nc2ccnc3cc(Cl)ccc23)cc1	IDE cell inh 17 | IDE inh confirm inactive | HEK293 tox 36
O=C1C=CC(=O)C(C2=C3C(=O)N(CCc4ccccc4)CC(=O)N3CCC2)=C1	IDE cell inh 40.1 (no result: IDE cell activ) | IDE inh confirm inactive | HEK293 tox 123.8
O=[N+]([O-])c1ccc(NN=Cc2ccccc2)nc1	none (no result: TPT1 inh, proCasp7 act, IDE cell inh, procasp3 activ)
COc1cc(OC)cc(C(=O)Nc2cccc(NC(=O)c3cc(OC)cc(OC)c3)n2)c1	IDE cell inh 16.9 | IDE inh confirm inactive | HEK293 tox inactive
CCSc1ncc(/C=N/Nc2ccccc2)n1C	none
Cn1c(SCC(=O)OC2CCCCC2)nnc1-c1ccco1	IDE cell inh 19 | IDE inh confirm inactive | HEK293 tox inactive
CCOc1ccc(/C=C2/SC(=S)N(C(C(=O)O)c3ccccc3)C2=O)cc1OCC (stereo not drawn)	none (no result: TPT1 inh, proCasp7 act, IDE cell inh, procasp3 activ)
C[C@H](CO)N1C[C@H](C)[C@@H](CN(C)Cc2ccccc2)Oc2c(NC(=O)c3ccncc3)cccc2C1=O	none (no result: TPT1 inh)
O=C(COC(=O)/C=C/c1ccc([N+](=O)[O-])cc1)NNC(=O)c1ccccc1	none (no result: TPT1 inh)
CCOC(=O)c1c(NC(=O)COC(=O)CNC(=O)c2ccco2)sc(C(C)=O)c1C	IDE cell inh 17 | IDE inh confirm inactive | HEK293 tox inactive
O=c1c(O)c(-c2cccs2)oc2ccc(Cl)cc12	IDE cell inh 70, IDE cell activ 24 | IDE inh confirm 26 | HEK293 tox inactive
CC1CCN(c2ccc3c(c2)S(=O)(=O)c2cccc(C(=O)O)c2C3=O)CC1	IDE cell inh 32 (no result: TPT1 inh) | IDE inh confirm 48 | HEK293 tox inactive
O=C(Nc1ccccc1)c1ccc(F)c(S(=O)(=O)N2CCOCC2)c1	none
O=C(COC(=O)c1ccccc1O)Nc1cccnc1Cl	none
COc1cccc(NC(=O)N2CCCC2C(=O)NC2CCCC2)c1 (stereo not drawn)	none
Cc1ccc(NC(=O)CSc2nnc(CSc3nc(C)cc(C)n3)n2Cc2ccco2)c(C)c1	none
CC(=O)Sc1nc(-c2ccccc2)[nH]c1S(=O)(=O)c1ccc(C)cc1	IDE cell inh 17.1 (no result: IDE cell activ) | IDE inh confirm inactive | HEK293 tox inactive
CCCc1cc(C(=O)Nc2ccc(C(=O)c3ccccc3)cc2)n(C)n1	IDE cell inh 19 | IDE inh confirm inactive | HEK293 tox 23
O=C(c1ccc2ncsc2c1)N1CCN(c2nc3ccccc3s2)CC1	IDE cell inh 24.5 | IDE inh confirm inactive | HEK293 tox 41.9
O=C(OC1CCOC1=O)c1cc(-c2ccc(Br)cc2)nc2ccccc12 (stereo not drawn)	none
O=C(/C=C/c1ccc(Cl)cc1)NC(=S)Nc1ccc(NC(=O)c2ccco2)cc1	IDE cell inh 43 | IDE inh confirm 17 | HEK293 tox 77
CC(C)n1cc(CN2CCN(C)C(CCO)C2)c2ccccc21 (stereo not drawn)	none
CCOc1ccc2nc(NC(=O)Cn3cnc4c3c(=O)n(C)c(=O)n4C)sc2c1	IDE cell inh 19 | IDE inh confirm inactive | HEK293 tox inactive
Cc1c(CCC(=O)NCC(=O)NCC(=O)O)c(=O)oc2cc3oc4c(c3cc12)CCCC4	IDE cell inh 23.6 | IDE inh confirm inactive | HEK293 tox inactive
C/C(Cc1ccccc1)=N\NC(=O)CNC(=O)/C=C\c1ccccc1	IDE cell inh 17 (no result: IDE cell activ) | IDE inh confirm inactive | HEK293 tox inactive
